Data on 26 compounds can be found in ChEMBL document CHEMBL4014346, “Lead Optimization Generates CYP11B1 Inhibitors of Pyridylmethyl Isoxazole Type with Improved Pharmacological Profile for the Treatment of Cushing's Disease” (J Med Chem, 2017).

A short description of data set [1]: Selectivity ratio of IC50 for human CYP11B2 expressed in hamster V79MZ cells to IC50 for human CYP11B1 expressed in hamster V79MZ cells. An outline of the steps: (§1)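 V79MZ cells expressing recombinant human CYP11B1 or CYP11B2, or rat CYP11B1, incubated with [1,2-³H]-11-deoxycorticosterone (100 nM) and inhibitor over a range of concentrations; ketoconazole as reference.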

Data set [2] deals with T1, Cytochrome P450 11B2, mitochondrial (Homo sapiens, UniProt P19099).
T1 sequence (P19099 whole entry): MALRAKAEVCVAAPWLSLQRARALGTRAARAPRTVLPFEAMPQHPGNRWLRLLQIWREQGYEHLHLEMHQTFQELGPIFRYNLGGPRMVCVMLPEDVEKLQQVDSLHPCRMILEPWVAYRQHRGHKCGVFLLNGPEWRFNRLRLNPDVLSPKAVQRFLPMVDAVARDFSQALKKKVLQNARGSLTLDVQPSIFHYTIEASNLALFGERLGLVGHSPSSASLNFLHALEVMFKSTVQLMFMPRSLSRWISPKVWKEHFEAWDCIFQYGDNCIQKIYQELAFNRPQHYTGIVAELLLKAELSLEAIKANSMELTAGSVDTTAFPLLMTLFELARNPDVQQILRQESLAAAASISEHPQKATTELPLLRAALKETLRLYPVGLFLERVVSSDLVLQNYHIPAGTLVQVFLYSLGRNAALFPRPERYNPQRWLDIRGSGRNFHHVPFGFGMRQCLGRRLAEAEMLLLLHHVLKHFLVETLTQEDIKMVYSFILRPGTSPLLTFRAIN
Put plainly: Inhibition of human CYP11B2 expressed in hamster V79MZ cells using [1,2-3H]-11-deoxycorticosterone as substrate after 6 hrs by HPLC analysis. The format is ADME, cell-based. An outline of the steps:
as §1

Data set [3] has as its target T2, Cytochrome P450 11B1, mitochondrial (Homo sapiens, UniProt P15538).
T2 sequence (P15538 whole entry): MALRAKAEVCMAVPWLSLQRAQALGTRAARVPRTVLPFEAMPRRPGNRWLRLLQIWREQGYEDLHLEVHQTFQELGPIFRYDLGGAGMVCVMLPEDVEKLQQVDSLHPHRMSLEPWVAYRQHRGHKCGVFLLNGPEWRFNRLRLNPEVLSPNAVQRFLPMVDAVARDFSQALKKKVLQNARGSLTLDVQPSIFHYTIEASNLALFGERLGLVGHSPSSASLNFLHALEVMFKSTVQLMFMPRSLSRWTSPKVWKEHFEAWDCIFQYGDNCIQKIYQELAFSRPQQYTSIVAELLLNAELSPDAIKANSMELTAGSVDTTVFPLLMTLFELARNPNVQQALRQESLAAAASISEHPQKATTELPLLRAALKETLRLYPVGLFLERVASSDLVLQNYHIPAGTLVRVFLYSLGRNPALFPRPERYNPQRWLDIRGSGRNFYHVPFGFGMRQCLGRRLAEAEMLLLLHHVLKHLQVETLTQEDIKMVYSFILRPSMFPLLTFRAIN
Put plainly: Inhibition of human CYP11B1 expressed in hamster V79MZ cells using [1,2-3H]-11-deoxycorticosterone as substrate after 6 hrs by HPLC analysis. The format is cell-based. An outline of the steps: as §1

Data set [4] is described as follows: Half life in rat liver S9 fractions at 1 uM in presence of NADPH/UDPGA by LC-MS/MS analysis. The format is ADME, tissue-based. An outline of the steps:
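Samples taken at 0, 5, 15 and 60 min, stopped with cold acetonitrile containing internal standard. Remaining parent measured by LC-MS/MS.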

Data set [5] has as its target T3, Cytochrome P450 11B1, mitochondrial (Rattus norvegicus, UniProt P15393).
T3 sequence (P15393 whole entry): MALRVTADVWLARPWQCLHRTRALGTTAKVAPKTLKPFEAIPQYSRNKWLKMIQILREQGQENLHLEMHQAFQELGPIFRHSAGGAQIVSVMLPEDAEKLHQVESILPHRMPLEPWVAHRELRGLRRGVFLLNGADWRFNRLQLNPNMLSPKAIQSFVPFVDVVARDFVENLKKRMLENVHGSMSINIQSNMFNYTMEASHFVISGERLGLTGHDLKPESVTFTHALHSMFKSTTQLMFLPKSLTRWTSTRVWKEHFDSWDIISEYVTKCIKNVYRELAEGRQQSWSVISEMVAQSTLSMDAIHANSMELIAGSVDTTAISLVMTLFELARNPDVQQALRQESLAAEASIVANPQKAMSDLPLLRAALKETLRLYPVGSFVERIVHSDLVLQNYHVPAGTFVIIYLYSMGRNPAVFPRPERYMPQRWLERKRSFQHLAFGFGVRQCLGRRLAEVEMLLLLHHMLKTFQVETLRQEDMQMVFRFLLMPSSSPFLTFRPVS
Put plainly: Inhibition of CYP11B1 in Sprague-Dawley rat adrenal tissue using 11-deoxycorticosterone as substrate after 4 hrs by SPA.

Usually IC50 stands for the concentration needed to halve the response being measured. A higher IC50 goes with a need for much substance. For the compound `Cc1cncc(Cc2ccc(NC3CC3)nc2)c1`, in data set [1], the “Ratio IC50” value worked out at 8. Moreover, the IC50 in data set [2] worked out at 0.032 µM; in data set [3] it was 0.004 µM.
`Cc1cncc(Cc2csnc2-c2ccccc2)c1`: the “Ratio IC50” value in data set [1] came out at 3. Further, the IC50 in data set [2] is 0.152 µM; in data set [3], 0.048 µM.
With `Cc1cncc(Cc2ccc(-c3ccccc3F)nc2)c1`, the “Ratio IC50” value in data set [1] stood at 9. Moreover, the IC50 in data set [2] is 0.027 µM; in data set [3] it was 0.003 µM.
Regarding `Cc1cncc(Cc2cc(-c3ccccc3)nn2C)c1`, the “Ratio IC50” value in data set [1] was 6. Further, the IC50 in data set [2] stood at 0.006 µM; in data set [3], 0.001 µM.
Consider `Cc1cncc(Cc2ccc(S(=O)(=O)c3ccccc3)nc2)c1`, for which, in data set [1], the “Ratio IC50” value came to 9. In addition, the IC50 in data set [2] turned out to be 0.173 µM; in data set [3], 0.02 µM.
Take `Cc1cncc(Cc2cnc(-c3ccccc3)s2)c1`: the “Ratio IC50” value in data set [1] was 3. The figures for the IC50 in data set [2] and in data set [3] were 0.024 µM and 0.009 µM, respectively.
Turning to `c1ccc(-c2cc(Cn3ccnc3)sn2)cc1`, the “Ratio IC50” value in data set [1] was found to be 9. In addition, the IC50 in data set [2] worked out at 0.12 µM; in data set [3] it was 0.014 µM.
Take `Cn1c(Cn2ccnc2)cnc1-c1ccccc1`: in data set [1], the “Ratio IC50” value amounted to 1. Further, the IC50 amounted to 0.507 µM in data set [2] and 0.516 µM in data set [3].
On to `c1ccc(-c2ncc(Cn3ccnc3)[se]2)cc1`, for which the “Ratio IC50” value in data set [1] is 6. Besides, the IC50 in data set [2] is 0.657 µM; in data set [3], 0.104 µM.
In the case of `Cc1cncc(Cc2ccc(-c3ccoc3)nc2)c1`, the “Ratio IC50” value in data set [1] turned out to be 7. Besides, the figures for the half-maximal inhibitory concentration (IC50) in data set [2] and in data set [3] were 0.028 µM and 0.004 µM, respectively.
In the case of `Cc1cncc(Cc2ccc(S(=O)(=O)c3ccccc3F)nc2)c1`, the “Ratio IC50” value in data set [1] was 9. Moreover, the half-inhibitory concentration (IC50) in data set [2] is 0.017 µM; in data set [3] it was 0.002 µM.
Consider `c1ccc(-c2ncc(Cn3ccnc3)o2)cc1`, for which the “Ratio IC50” value in data set [1] amounted to 4. Besides, the IC50 in data set [2] is 0.52 µM; in data set [3], 0.15 µM.
As to `Cc1cncc(Cc2ccc(-c3ccnn3C)nc2)c1`, the “Ratio IC50” value in data set [1] came to 6. Besides, the figures for the IC50 in data set [2] and in data set [3] were 0.097 µM and 0.016 µM, respectively.
Take `Cc1cncc(Cc2ccc(N3CCOCC3)nc2)c1`: in data set [1], the “Ratio IC50” value is listed as 4. The IC50 in data set [2] was determined as 0.09 µM; in data set [3], 0.022 µM.
As for `Cc1cncc(Cc2cc(-c3ccccc3)n[nH]2)c1`, the “Ratio IC50” value in data set [1] stood at 4. Further, the IC50 turned out to be 0.586 µM in data set [2] and 0.137 µM in data set [3].
Regarding `Cc1cncc(Cc2cc(-c3ccccc3)ns2)c1`, the “Ratio IC50” value in data set [1] is recorded as 8. The IC50 in data set [2] was 0.008 µM; in data set [3], 0.001 µM.
The corresponding values for `Cc1cncc(Cc2ccc(Sc3ccccc3)nc2)c1` are 6, 0.03 µM and 0.005 µM.
For `c1ccc(-c2cc(Cn3ccnc3)on2)cc1`, the “Ratio IC50” value in data set [1] was found to be 9. Moreover, the IC50 in data set [2] was 1.3 µM; in data set [3], 0.148 µM.
For `Cc1cncc(Cc2ccc(-c3cccc(NS(C)(=O)=O)c3)nc2)c1` the same measures were 8, 0.016 µM and 0.002 µM.
In the case of `Cc1cncc(Cc2cnc(-c3ccccc3)o2)c1`, the “Ratio IC50” value in data set [1] was found to be 8. Further, the IC50 came out at 0.116 µM in data set [2] and 0.014 µM in data set [3].
As for `c1ccc(-c2nscc2Cn2ccnc2)cc1`, the “Ratio IC50” value in data set [1] worked out at 3. Also, the IC50 in data set [2] came to 0.174 µM; in data set [3], 0.057 µM.
For the compound `Cn1nc(-c2ccccc2)cc1Cn1ccnc1`, the “Ratio IC50” value in data set [1] stood at 4. In addition, the 50% inhibitory concentration (IC50) in data set [2] stood at 0.215 µM; in data set [3] it was 0.058 µM.
In the case of `Cc1cncc(Cc2ccc(Sc3ccccc3F)nc2)c1`, the “Ratio IC50” value in data set [1] is 8. For the same compound, the IC50 in data set [2] was determined as 0.024 µM; in data set [3] it was 0.003 µM.
For `c1ccc(-c2ncc(Cn3ccnc3)s2)cc1` the same measures were 7, 0.459 µM and 0.062 µM.
With `Cc1cncc(Cc2ccc(-c3cnn(C)c3)nc2)c1`, the “Ratio IC50” value in data set [1] is on record as 4. For the same compound, the IC50 in data set [2] was 0.182 µM; in data set [3], 0.042 µM.
Usually half-life stands for how long it takes for the measured level to halve. For the compound `CC(C)(C(=O)c1cccnc1)c1cccnc1` [METYRAPONE], the half-life at 1 µM in data set [4] was determined as 12 min. This compound also gave a 50% inhibitory concentration (IC50) in data set [5] of 5 µM.
